Test results: the RNAGym collection of RNA variant scans (doi:10.1126/science.aae0568)
This sample holds only a part of the variants without activity.

B1: tRNA (parent)
chain: GUUCCGUUGGCGUAAUGGUAACGCGUCUCCCUCCUAAGGAGAAGACUGCGGGUUCGAGUCCCGUACGGAACG

Variants of: B1
Assay: yeast fitness relative to wild type (ratio to wild type); higher = fitter; tRNA-Arg(CCU), competitive growth, 37 C, YPD
Outline: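 Start and end populations of a pooled competition were compared by 100-nucleotide paired-end sequencing of gene amplicons. The Saccharomyces cerevisiae strains carried tRNA-Arg(CCU) gene variants at the native genomic locus, synthesised with a 3% per-site mutation rate at 69 sites, and competed in YPD at 37°C for 24 hours in six parallel replicates. Darwinian fitness relative to wild type was based on the change in genotype frequencies. Genotypes required ≥ 100 starting reads, and estimates < 0.5 were set to 0.5.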

Question: For C4U A65C G68A, which yeast fitness is on record?
Answer: 1.03

Question: Which yeast fitness does the source give for C4U A21U U28C G52C A57C here?
Answer: ≤ 0.5

Question: With C4U A15C C34G A43C A65U as the variant, how does the yeast fitness read?
Answer: ≤ 0.5

Question: With C4U C11G A45U C49U C61G as the variant, how does the yeast fitness read?
Answer: ≤ 0.5

Question: With C4U C29A G38A A69U as the variant, how does the yeast fitness read?
Answer: ≤ 0.5

Question: With C4U C5G as the variant, how does the yeast fitness read?
Answer: 0.95

Question: For C4U A20G C24U, which yeast fitness is on record?
Answer: 0.624

Question: For C4U C5G G48C, which yeast fitness is on record?
Answer: 0.655

Question: With C4U A37C G48C G50C as the variant, how does the yeast fitness read?
Answer: ≤ 0.5

Question: For C4U C30G A36U, which yeast fitness is on record?
Answer: 0.563

Question: For C4U C5U G12A A21C C27U, which yeast fitness is on record?
Answer: ≤ 0.5

Question: Which yeast fitness does the source give for C4U A20U A40U here?
Answer: 0.646

Question: For C4U A37C G50C, which yeast fitness is on record?
Answer: ≤ 0.5

Question: With C4U C29U as the variant, how does the yeast fitness read?
Answer: 1

Question: Which yeast fitness does the source give for C4U C29G here?
Answer: 0.608

Question: Which yeast fitness does the source give for C4U A36G G44C A69U here?
Answer: 0.635

Question: With C4U C5G A37C G58A C62U as the variant, how does the yeast fitness read?
Answer: ≤ 0.5

Question: For C4U A20G U28C C31U G50C C55G U59C C60U G67U, which yeast fitness is on record?
Answer: ≤ 0.5

Question: Which yeast fitness does the source give for C4U C24U A36C C62G C66A here?
Answer: ≤ 0.5

Question: For C4U C11A C29U C49A, which yeast fitness is on record?
Answer: ≤ 0.5

Question: Which yeast fitness does the source give for C4U C24U C31A G56C here?
Answer: 0.63

Question: For C4U C11U A45G, which yeast fitness is on record?
Answer: 0.687

Question: Which yeast fitness does the source give for C4U C11U A45C here?
Answer: 0.7

Question: With C4U C24G G50A as the variant, how does the yeast fitness read?
Answer: ≤ 0.5

Question: With C4U C29U G50A G63A as the variant, how does the yeast fitness read?
Answer: ≤ 0.5

Question: Which yeast fitness does the source give for C4U C5G U16C C24G A42C G56A here?
Answer: ≤ 0.5

Question: For C4U A20C C27U A40C, which yeast fitness is on record?
Answer: 0.605

Question: With C4U C11G C24A C29U as the variant, how does the yeast fitness read?
Answer: ≤ 0.5

Question: With C4U C30A C60G as the variant, how does the yeast fitness read?
Answer: 0.6

Question: With C4U C30A A57G as the variant, how does the yeast fitness read?
Answer: 0.806

Question: For C4U C11A A70G, which yeast fitness is on record?
Answer: ≤ 0.5

Question: For C4U C11G C30G, which yeast fitness is on record?
Answer: ≤ 0.5

Question: With C4U A45G A57C as the variant, how does the yeast fitness read?
Answer: 0.585

Question: Which yeast fitness does the source give for C4U C11A G39A G51A here?
Answer: ≤ 0.5

Question: Which yeast fitness does the source give for C4U A15G C22U here?
Answer: 0.559

Question: With C4U C22U C31U as the variant, how does the yeast fitness read?
Answer: 0.645

Question: Which yeast fitness does the source give for C4U C5U A37U C46U C61U C66U here?
Answer: ≤ 0.5

Question: Which yeast fitness does the source give for C4U A15C G63C here?
Answer: 0.556

Question: With C4U A43C G51A G68U as the variant, how does the yeast fitness read?
Answer: 0.623

Question: Which yeast fitness does the source give for C4U A42C G63C here?
Answer: 0.522

Question: Which yeast fitness does the source give for C4U C30A C49U here?
Answer: 0.825

Question: With C4U A40G C60G as the variant, how does the yeast fitness read?
Answer: 0.544

Question: With C4U A15C C30G A69C as the variant, how does the yeast fitness read?
Answer: ≤ 0.5

Question: Which yeast fitness does the source give for C4U A15C C30G A69U here?
Answer: ≤ 0.5

Question: Which yeast fitness does the source give for C4U C27U G56A here?
Answer: 0.694

Question: With C4U A15C C55U G63C as the variant, how does the yeast fitness read?
Answer: ≤ 0.5

Question: With C4U A36G G39A G67A as the variant, how does the yeast fitness read?
Answer: ≤ 0.5

Question: Which yeast fitness does the source give for C4U C5G C11A C66A here?
Answer: ≤ 0.5

Question: Which yeast fitness does the source give for C4U C22G here?
Answer: 0.943

Question: With C4U C11U A15G C34U as the variant, how does the yeast fitness read?
Answer: ≤ 0.5

Question: With C4U A20G A45U C61U C62G A69C as the variant, how does the yeast fitness read?
Answer: 0.602

Question: Which yeast fitness does the source give for C4U A20C C24G G56A C62A here?
Answer: ≤ 0.5

Question: With C4U A20U C27G C30G A43G A65C G68C as the variant, how does the yeast fitness read?
Answer: 0.639

Question: For C4U A45U, which yeast fitness is on record?
Answer: 0.968

Question: Which yeast fitness does the source give for C4U C11G C66A here?
Answer: ≤ 0.5

Question: Which yeast fitness does the source give for C4U A20U A40U G56C here?
Answer: ≤ 0.5

Question: Which yeast fitness does the source give for C4U A37C C49U C60G here?
Answer: ≤ 0.5

Question: Which yeast fitness does the source give for C4U C27G A45C G58A C62G here?
Answer: ≤ 0.5

Question: For C4U A45U A69C, which yeast fitness is on record?
Answer: 0.79

Question: Which yeast fitness does the source give for C4U A45U A69U here?
Answer: 0.827

Question: For C4U A42C G51C A65G, which yeast fitness is on record?
Answer: 0.508

Question: Which yeast fitness does the source give for C4U C11G C29U G48A G52A here?
Answer: ≤ 0.5

Question: For C4U A21G U47C A70G, which yeast fitness is on record?
Answer: ≤ 0.5

Question: With C4U A21G C46A A70U as the variant, how does the yeast fitness read?
Answer: 0.76

Question: With C4U A20U C29G C49G G63C as the variant, how does the yeast fitness read?
Answer: ≤ 0.5

Question: Which yeast fitness does the source give for C4U C5A C60A C62U U64C G68A A69C here?
Answer: 0.579

Question: For C4U A45G C61G A65C A70U, which yeast fitness is on record?
Answer: ≤ 0.5

Question: With C4U A14U G39A C49G as the variant, how does the yeast fitness read?
Answer: ≤ 0.5

Question: For C4U A15C C30G, which yeast fitness is on record?
Answer: ≤ 0.5

Question: For C4U C27U A57U, which yeast fitness is on record?
Answer: 0.532

Question: Which yeast fitness does the source give for C4U C22G U54A here?
Answer: 0.558

Question: For C4U C29A C31G A42C A45U A65C, which yeast fitness is on record?
Answer: ≤ 0.5

Question: With C4U C11U as the variant, how does the yeast fitness read?
Answer: 0.969

Question: With C4U C11G as the variant, how does the yeast fitness read?
Answer: 0.692

Question: With C4U C11A as the variant, how does the yeast fitness read?
Answer: 0.61

Question: With C4U A21U C66A as the variant, how does the yeast fitness read?
Answer: ≤ 0.5

Question: With C4U A15C C46A A57G C61A A70C as the variant, how does the yeast fitness read?
Answer: ≤ 0.5

Question: For C4U C27G A43U C55G, which yeast fitness is on record?
Answer: ≤ 0.5

Question: For C4U C11G C34U U53C, which yeast fitness is on record?
Answer: ≤ 0.5

Question: Which yeast fitness does the source give for C4U C5U G48A G51C here?
Answer: ≤ 0.5

Question: Which yeast fitness does the source give for C4U C11G C29A here?
Answer: 0.597

Question: With C4U C24A C55A C62U A65C as the variant, how does the yeast fitness read?
Answer: ≤ 0.5

Question: Which yeast fitness does the source give for C4U A45C C55U G68C here?
Answer: ≤ 0.5
